Measured values pooled from the literature.
Target: Dual specificity mitogen-activated protein kinase kinase 1 (MAP2K1, Homo sapiens, UniProt Q02750)

CCN(CC)CCNC(=O)c1c(C)[nH]c(/C=C2\C(=O)Nc3ccc(F)cc32)c1C
remaining activity (enzyme activity; inhibitor; 0.1 µM): 79%

CNC(=O)Nc1ccc2c(c1)CC[C@@]21OC(=O)N(CC(=O)N(Cc2ccc(F)cc2)[C@@H](C)C(F)(F)F)C1=O
remaining binding (cell-free assay; competition with immobilised ligand; 1 µM): 85%

CCN(CC)CCNC(=O)c1c(C)[nH]c(/C=C2\C(=O)Nc3ccc(F)cc32)c1C
inhibition (enzyme activity; inhibitor; 10 µM): 76%

Nc1nc(NC2CCCCC2)sc1C(=O)c1ccccc1
remaining activity (enzyme activity; inhibitor; 10 µM): 68%

CCN(CC)c1ccc(C2=NNC(=O)CC2C)cc1[N+](=O)[O-] (stereo not shown)
remaining activity (enzyme activity; inhibitor; 10 µM): 126%

CNCc1ccc(-c2cc(-c3nc(-c4ccc(S(=O)(=O)C(C)C)cc4)cnc3N)on2)cc1
inhibition (enzyme activity; inhibitor; 2 µM): 6%

O=C(Nc1cnn(-c2csc(C(=O)NC3COC3)c2)c1)Nc1c(F)cccc1Cl
remaining activity (enzyme activity; inhibitor; 5 µM): 107%

Oc1cccc(-c2nc(N3CCOCC3)c3oc4ncccc4c3n2)c1
remaining activity (enzyme activity; inhibitor; 10 µM): 105%

COc1cccc(-c2cc(=O)c3ccccc3o2)c1N
remaining signal (cell-free assay; 0.5 µM): 69.1%

CCN(CC)Cc1cc(Nc2ccnc3cc(Cl)ccc23)ccc1O
remaining binding (cell-free assay; competition with immobilised ligand; 10 µM): 96%

Nc1cnc(N2CCc3cc(S(=O)(=O)Nc4c(F)cc(Cl)cc4F)cc(N4CCCC4=O)c32)nc1
remaining binding (cell-free assay; competition with immobilised ligand; 1 µM): 100%

FC(F)(F)Oc1cccc(-c2cnc3ccc(-c4ccncc4)nn23)c1
activity vs control (enzyme activity; inhibitor; radiometric; 1 µM): 79%

CN(C(=O)c1ccccc1)c1cc(N(C)c2ccc3c(c2)CCc2ccc(C(=O)NCCN4CCOCC4)cc2C3=O)ccc1F
remaining binding (cell-free assay; competition with immobilised ligand; 1 µM): 100%

CCN1CCN(Cc2ccc(NC(=O)c3ccc(C)c(Oc4ccnc5[nH]ccc45)c3)cc2C(F)(F)F)CC1
inhibition (target engagement in cells; inhibitor; chemoproteomics; Huh-7; 1 µM): -41.7%

FC(F)c1nc2ccccc2n1-c1nc(N2CCOCC2)nc(N2CCOCC2)n1
remaining activity (enzyme activity; inhibitor; 10 µM): 83%

CN([C@@H]1CCc2c(CC(=O)O)c3cc(S(C)(=O)=O)ccc3n2C1)S(=O)(=O)c1ccc(F)cc1
remaining binding (cell-free assay; competition with immobilised ligand; 1 µM): 98%

Cn1cnc(Br)c1C1=CN(c2ncnc3[nH]cnc23)CCS1
inhibition (enzyme activity; inhibitor; radiometric; 50 nM): 17.1%

O=C1NC(=O)c2cc(Nc3ccc(F)cc3)c(Nc3ccc(F)cc3)cc21
remaining signal (cell-free assay; 0.5 µM): 103%

CN(C)C1CCN(CC#Cc2nn(C3CCCC3)c3nc(NCc4ccccc4)ncc23)C1 (stereo not shown)
inhibition (enzyme activity; inhibitor; FRET; 0.1 µM): 9%

C=CC(=O)Nc1cc(Nc2nccc(Nc3cc(Cl)c(F)cc3C(C)(C)O)n2)c(OC)cc1N1CC[C@@H](N(C)C)C1
inhibition (enzyme activity; inhibitor; 1 µM): 21%

O=C(NCc1ncc(C(F)(F)F)cc1Cl)c1ccc2c(c1)C1(CCS(=O)(=O)CC1)[C@H](C1CC1)N2S(=O)(=O)c1ccc(F)cc1
remaining binding (cell-free assay; competition with immobilised ligand; 1 µM): 98%

O=C1Nc2ccc(Cl)cc2C1=Cc1cc(Cl)c(O)c(Cl)c1
remaining signal (cell-free assay; 0.5 µM): 96.8%

COc1cc(Nc2cnc(C#N)c(O[C@H](C)CN(C)C)n2)ncc1-c1cnn(C)c1
remaining activity (enzyme activity; inhibitor; radiometric; 1 µM): 80%

COc1cc2ncnc(Nc3ccc(Oc4ccccc4)cc3C)c2cc1OC
inhibition (enzyme activity; inhibitor; 1 µM): 11%

Cc1ccc(C(=O)Nc2ccc(CN3CCN(C)CC3)c(C(F)(F)F)c2)cc1C#Cc1cnc2cccnn12
remaining activity (enzyme activity; inhibitor; 23.5 nM): 100%

Cc1ccc(C(=O)NCc2ccsc2)cc1C#Cc1cn(C(C)C)c2ncnc(N)c12
activity vs control (enzyme activity; inhibitor; 1 µM): 93%

CC(C)(C)c1nc2c(s1)c1nc(N)ncc1c1ccc(NS(=O)(=O)c3c(F)cccc3F)c(F)c12
remaining activity (enzyme activity; inhibitor; radiometric; 1 µM): 79%

CNC(=O)c1cc(Oc2ccc(NC(=O)Nc3ccc(Cl)c(C(F)(F)F)c3)cc2)ccn1
inhibition (enzyme activity; inhibitor; 10 µM): 2%

CNCc1ccccc1-c1csc([C@H](C)Nc2nc(C)nc3cc(OC)c(OC)cc23)c1
remaining binding (cell-free assay; competition with immobilised ligand; 1 µM): 100%

Cc1cc(NC(=O)c2cccc3cc(-c4cccc5[nH]nc(N)c45)ccc23)ccc1F
activity vs control (enzyme activity; inhibitor; 0.1 µM): 102%

Cc1[nH]c(/C=C2\C(=O)Nc3ccc(F)cc32)c(C)c1C(=O)N[C@H]1CCN(C(=O)N(C)C)C1
remaining activity (enzyme activity; inhibitor; 0.1 µM): 94%

Cc1ccc(Nc2nccc(N(C)c3ccc4c(C)n(C)nc4c3)n2)cc1S(N)(=O)=O
inhibition (enzyme activity; inhibitor; 0.3 µM): -5%

COc1cc(Cl)c(C(=O)N[C@@H](CN[C@H]2CC[C@@H](N)CC2)Cc2ccc(C#N)cc2)cc1-c1ccc(CN[C@H](C)c2ccc(C)cc2)o1
remaining activity (enzyme activity; inhibitor; 1 µM): 98%

CS(=O)(=O)N1CCCC(NC(=O)[C@H](CCC2CCCCC2)NC(=O)c2ccc(CNC(=O)c3cnc4ccccn34)cc2)C1 (stereo partly shown)
remaining binding (cell-free assay; competition with immobilised ligand; 0.1 µM): 100%

CC(C)(O)[C@H]1CC[C@H](Nc2ccc3ncc(-c4cccc(C(F)(F)F)c4)n3n2)CC1
remaining activity (enzyme activity; inhibitor; 1 µM): 79.5%

CC(C)CC(=O)N1CCc2nc(-c3ccc(Br)cc3)nc(N(C)Cc3ccccc3)c2C1
remaining binding (cell-free assay; competition with immobilised ligand; 0.1 µM): 100%

CCCOc1ccc(OC)c(F)c1C(=O)c1ccc(C(=O)N[C@@H]2CNC[C@H]2NC(=O)c2ccc3[nH]ncc3c2)cc1
remaining activity (enzyme activity; inhibitor; 10 µM): 101%
